# From the RNAGym collection of RNA variant scans (doi:10.1126/science.aae0568)
# Variants at the floor of the assay were thinned out.
# B1: tRNA (parent)
# chain: GUUCCGUUGGCGUAAUGGUAACGCGUCUCCCUCCUAAGGAGAAGACUGCGGGUUCGAGUCCCGUACGGAACG
# Variants of: B1
# Assay: yeast fitness relative to wild type (ratio to wild type); higher = fitter; tRNA-Arg(CCU), competitive growth, 37 C, YPD
# Summary of the method: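 For this measurement, the tRNA-Arg(CCU) gene was varied by chemical synthesis at a 3% per-site mutation rate across 69 sites, and each variant was placed at the native genomic locus in Saccharomyces cerevisiae. The pooled strains went through a 24-hour competition in YPD at 37°C in six parallel replicates, with amplicons from start and end populations read by 100-nucleotide paired-end sequencing. Darwinian fitness relative to wild type followed from the change in each genotype's frequency. Genotypes needed ≥ 100 starting reads, and estimates < 0.5 were set to 0.5.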
row,Variant,yeast fitness
1,C4A C55G C61U,≤ 0.5
2,U3C C46A G67A A70C,0.556
3,U3C U19G C27G C34A A42U,≤ 0.5
4,U3C G25C C33G C61G,≤ 0.5
5,U3G U28C C62U,0.638
6,C4A A21U,0.676
7,U3G G51A C66U,≤ 0.5
8,U3G C30G A70C,0.628
9,C4A G17A C24G G63C,0.64
10,U3G A45G U54C,0.678
11,U3C G9A A69U,0.882
12,C4A A70U,0.879
13,C4A A70G,0.93
14,U3C G25A A65C,0.732
15,C4A A42U A69U,0.625
16,C4A A15C C66U,≤ 0.5
17,C4A A15G C27U,0.664
18,C4A G38C,0.652
19,C4A G9C C11G C30A C55A C62A,≤ 0.5
20,C4A C5A C11G A15U U19C A21U,≤ 0.5
21,U3G U16C G39C A45C C49G C62G,≤ 0.5
22,U3C G25U U59C A69C,0.531
23,C4A A20U A43U A57C,≤ 0.5
24,U3C C30U,0.879

row,Variant,yeast fitness
1,U3C G10U U26C A42U,≤ 0.5
2,U3C G58A,0.922
3,C4A G25C C61A,0.694
4,U3G G38A C60A,≤ 0.5
5,C4A C5G C24U G25A A57U,≤ 0.5
6,C4A C11G C31U G38C G52A C66G,0.649
7,C4A C11A U13C A70U,≤ 0.5
8,C4A C31U C34A A40G,≤ 0.5
9,U3C U13A C31U G41A A57C A70U,≤ 0.5
10,C4A C22U A40G A43U C46G C49G C62U,0.527
11,C4A A14G U64A A70C,≤ 0.5
12,C4A G23A U28A,≤ 0.5
13,U3G C5A A20G C29U C31A C55U A57C,≤ 0.5
14,C4A A43C G51A G56C,0.516
15,U3C G10C C27U G68C,≤ 0.5
16,U3G C4U A20G U35A G58A G67U,≤ 0.5
17,C4A C22A,0.706
18,U3G U8A C24A G56C,≤ 0.5
19,C4A C66A,0.569
20,C4A C46U G68A,0.887
21,C4A C46G C61A,0.522
22,C4A C5U G39C A42C,≤ 0.5
23,C4A C31G C46U,0.677
24,U3C G9A C62G,0.681

row,Variant,yeast fitness
1,C4A A14U A20C U28G A42G,≤ 0.5
2,U3C C34A G44C C46U G51A,≤ 0.5
3,C4A C5U C22U C34A C62U A70U,≤ 0.5
4,C4A C24U U47G,≤ 0.5
5,C4A C11A C33G A57C C61G,0.534
6,U3G A43U C62U,0.727
7,U3C G12A C24A A36U C61U G67U,0.55
8,C4A C5U C24U U53A A65G,≤ 0.5
9,C4A C5U C29G C33U U59G A69C,0.533
10,U3C G12A G48C,0.558
11,C4A G39C G41C G56C,≤ 0.5
12,U3G U8C A15U G25A C49A,≤ 0.5
13,C4A G9A G18C C22A A69C,≤ 0.5
14,U3C U32A C46G C62A,≤ 0.5
15,U3C G50A,0.961
16,C4A A15G C31G G50A,≤ 0.5
17,U3G A45G A69U,0.763
18,C4A G18C,0.58
19,C4A G18A,0.78
20,C4A C27G C31G,≤ 0.5
21,C4A A14G A36U A57U,0.953
22,U3C U47A U53C,≤ 0.5
23,C4A C46U C55U,≤ 0.5
24,U3C G12A C46U G52C,≤ 0.5

row,Variant,yeast fitness
1,C4A C11G C34U,≤ 0.5
2,U3G C24A C34A C46G,0.581
3,C4A A21G C60G G67A,≤ 0.5
4,C4A C5U U8C,≤ 0.5
5,U3C G17C C22A C24G U28C C33A,≤ 0.5
6,U3C G48C,0.817
7,U3C G48A,0.952
8,U3C C31A,0.845
9,U3C U13C U19A C22U G68C,≤ 0.5
10,U3C G41A U53G U59A C62G,≤ 0.5
11,C4A G41A A42C G50C A70G,≤ 0.5
12,C4A C27G C46U,0.636
13,U3C U8A,0.639
14,U3C U8C,0.906
15,U3C U8C C30G U35C A42G C49U G56A G58A A70C,≤ 0.5
16,U3C U8C U13C,0.548
17,C4A G10C A57U,≤ 0.5
18,U3C C27U C33U C61A,≤ 0.5
19,C4A C61A G67A,≤ 0.5
20,U3C G17C A40G C61U,≤ 0.5
21,C4A A45U C55U A70C,≤ 0.5
22,U3G C49G G56A,≤ 0.5
23,U3G C33U A42G A57U C61A,≤ 0.5
24,C4A C11U C34G C62A,0.748

row,Variant,yeast fitness
1,U3G C5G A20C,≤ 0.5
2,U3G C66U,0.699
3,C4A C5U C22U C34A C49G,≤ 0.5
4,C4A G9A C22A C27G,≤ 0.5
5,C4A G17A G51C G63A,≤ 0.5
6,U3C C27G U28A,≤ 0.5
7,U3C G18A U53A U54G G67U,≤ 0.5
8,U3C U16C C30G C31G A37U,0.718
9,C4A C11G,0.769
10,C4A C31G A40U A65U G68C,0.595
11,U3G A14C C24G A36G,≤ 0.5
12,U3C G9A C61U,0.827
13,U3C G38A A45C,≤ 0.5
14,U3C U16G G18A A43C U53A,≤ 0.5
15,C4A A14G G17A C60G,≤ 0.5
16,U3C U16A,0.936
17,U3C U7G A14C C31A,0.788
18,C4A G23A A40C,≤ 0.5
19,U3G A20C A21G C61A,≤ 0.5
20,U3G A20C A43U C55A A65U A70G,≤ 0.5
21,C4A C5A C22A U28G C33G A57G,≤ 0.5
22,C4A C46G C55G,≤ 0.5
23,U3G A14G C60G,≤ 0.5
24,C4A C34G A70G,≤ 0.5

row,Variant,yeast fitness
1,C4A G9A U13G C22U C61A A70C,≤ 0.5
2,C4A G10A A21G C22G A65G,≤ 0.5
3,U3C U26C A42U C60G G67A,≤ 0.5
4,C4A A45C G52A G67U,0.577
5,C4A A20C A42U C66U,≤ 0.5
6,C4A G6A A40G U53G C62G C66U,0.6
7,U3C G25U U64G,≤ 0.5
8,C4A G17C G23C A45C U54C,≤ 0.5
9,C4A G6A C30A A65G,≤ 0.5
10,C4A C5U C34U U64G A69U,≤ 0.5
11,U3C G9C C11U C30G A43C U59A G67C A69C,≤ 0.5
12,C4A C5A A20U,0.605
13,C4A A14G C24U U32G A43G A65U,≤ 0.5
14,U3C C34G A40C A43U,≤ 0.5
15,C4A A42U A57U G58C,≤ 0.5
16,C4A C5U C22U C34A A65U,≤ 0.5
17,U3C G41A A65C,0.51
18,U3C C31A C49A,≤ 0.5
19,C4A C30G,0.661
20,C4A C30A,0.837
21,C4A G6A G50A,≤ 0.5
22,C4A G6A A21C C24U A43G,≤ 0.5
23,U3G C4A A40U C66A A69C,≤ 0.5
24,U3G C11A G23C G52C,≤ 0.5

row,Variant,yeast fitness
1,U3C U59C A65C A69G,0.593
2,C4A C29U G67A A70U,≤ 0.5
3,C4A C22G G51C A65C,0.731
4,U3G U13G C30A C31A,≤ 0.5
5,C4A C33G U47A,0.625
6,U3G G18A A65U,0.548
7,U3G C11U A40C A45C U47C A57C C62U,≤ 0.5
8,C4A A20C C27U G50A,0.597
9,C4A A14C U19A,≤ 0.5
10,U3G U8A C31A G52A,≤ 0.5
11,C4A C27U U28G C33G A36G G56C,≤ 0.5
12,U3G G41C G51C A57G,≤ 0.5
13,C4A G6A G68A,≤ 0.5
14,U3G A37U G63A C66U,≤ 0.5
15,C4A G10A C31A,≤ 0.5
16,C4A A37C,0.707
17,U3G A15C,0.511
18,C4A G18C C33G,0.591
19,U3G G51A,0.701
20,U3G C4U,0.915
21,C4A A37U C55U,0.585
22,U3G A21C G67U,≤ 0.5
23,U3C U8A U19A U54G,≤ 0.5
